According to ChEMBL document CHEMBL2311271 (Eur J Med Chem, 2013):

What was measured:
[1] = tested on: Lewis lung carcinoma cell line; assay: Antitumor activity against mouse LLC cells xenografted in mouse assessed as tumor inhibition at 7.5 mg/kg, ip qd for 7 days measured every 3 days for 21 days; type: functional; conditions: route intraperitoneal
Outline: (§1)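 Tumour cells passaged in mice for 7 days, then harvested. Viable cells (2 × 10⁶/mouse) injected s.c. into the armpit. Starting 24 h later, compound given i.p. once daily for 7 days, 10 female mice per group. Mice killed on day 21 after inoculation and tumours excised and weighed. Inhibition = (C − T)/C × 100, using mean tumour weights of treated (T) and negative control (C) groups.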

[2] = Antitumor activity against mouse Sarcoma 180 cells xenografted in mouse assessed as tumor inhibition at 7.5 mg/kg, ip qd for 7 days measured every 3 days for 21 days; type: functional; conditions: Sarcoma-180, ip, route intraperitoneal; outline: as §1
Mus musculus = assay: Neurotoxicity in ip dosed C57BL/6 mouse assessed as tremble, twitch, jumping and supination response; type: toxicity, organism-based; conditions: in vivo
Outline: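 C57BL/6 mice (9–12 weeks, 18–22 g), fasted overnight with water, dosed i.p. with 1.0–500 mg/kg in 0.5% CMC-Na; 10 per group (5 male, 5 female). Watched continuously 2 h for tremor, twitch, jumping, supination and other behavior, then intermittently to 24 h and occasionally to 14 days; killed day 14, with heart, liver and kidneys inspected.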

[3] = tested on: Lewis lung carcinoma cell line; assay: Antitumor activity against mouse LLC cells xenografted in mouse assessed as tumor inhibition at 2.5 mg/kg, ip qd for 7 days measured every 3 days for 21 days; type: functional; conditions: route intraperitoneal
[4] = Antitumor activity against mouse Sarcoma 180 cells xenografted in mouse assessed as tumor inhibition at 2.5 mg/kg, ip qd for 7 days measured every 3 days for 21 days; type: functional; conditions: Sarcoma-180, ip, route intraperitoneal
[5] = Acute toxicity in ip dosed C57BL/6 mouse measured up to 14 days; type: organism-based; conditions: in vivo
Outline: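 Healthy C57BL/6 mice (9–12 weeks, 18–22 g), fasted overnight, 10 per group (5 male, 5 female). Single i.p. dose, 1.0 to 500 mg/kg in 0.5% CMC-Na. Watched continuously for 2 h, intermittently over 24 h, then occasionally to day 14 for behaviour, deaths and delayed effects. Heart, liver and kidneys inspected at necropsy. LD50 derived graphically.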

KB = assay: Cytotoxicity against human KB cells by MTT assay; type: functional, cell-based
Outline: (§2)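 Cells grown in RPMI-1640 with 10% fetal calf serum plus penicillin and streptomycin, 37 °C, 5% CO₂. Compounds in DMSO, final ≤2% (v/v), tested in 96-well cultures with MTT staining. IC₅₀ = concentration cutting optical density 50% versus untreated cells; three replicate wells per point; mean of three independent determinations.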

CWR22R = assay: Cytotoxicity against human 22Rv1 cells by MTT assay; type: functional, cell-based; outline: as §2
U-251 = assay: Cytotoxicity against human U251 cells by MTT assay; type: functional, cell-based; outline: as §2
[6] = Cytotoxicity against human Blu-87 cells by MTT assay; type: functional, cell-based; outline: as §2
769-P = assay: Cytotoxicity against human 769-P cells by MTT assay; type: functional, cell-based; outline: as §2
SCaBER = assay: Cytotoxicity against human SCaBER cells by MTT assay; type: functional, cell-based; outline: as §2
HT-29 = assay: Cytotoxicity against human HT-29 cells by MTT assay; type: functional, cell-based; outline: as §2
786-0 = assay: Cytotoxicity against human 786-0 cells by MTT assay; type: functional, cell-based; outline: as §2
A-375 = assay: Cytotoxicity against human A375 cells by MTT assay; type: functional, cell-based; outline: as §2
A549 = assay: Cytotoxicity against human A549 cells by MTT assay; type: functional, cell-based; outline: as §2
OS-RC-2 = assay: Cytotoxicity against human OS-RC2 cells by MTT assay; type: functional, cell-based; outline: as §2
[7] = tested on: Lewis lung carcinoma cell line; assay: Antitumor activity against mouse LLC cells xenografted in mouse assessed as tumor inhibition at 20 mg/kg, ip qd for 7 days measured every 3 days for 21 days; type: functional; conditions: route intraperitoneal
[8] = Antitumor activity against mouse Sarcoma 180 cells xenografted in mouse assessed as tumor inhibition at 20 mg/kg, ip qd for 7 days measured every 3 days for 21 days; type: functional; conditions: Sarcoma-180, ip, route intraperitoneal
MCF7 = assay: Cytotoxicity against human MCF7 cells by MTT assay; type: functional, cell-based; outline: as §2
HepG2 = assay: Cytotoxicity against human HepG2 cells by MTT assay; type: functional, cell-based; outline: as §2
Bel-7402 = assay: Cytotoxicity against human Bel7402 cells by MTT assay; type: functional, cell-based; outline: as §2
BGC-823 = assay: Cytotoxicity against human BGC823 cells by MTT assay; type: functional, cell-based; outline: as §2
HeLa = assay: Cytotoxicity against human HeLa cells by MTT assay; type: functional, cell-based; outline: as §2
[9] = tested on: Lewis lung carcinoma cell line; assay: Antitumor activity against mouse LLC cells xenografted in mouse assessed as tumor inhibition at 40 mg/kg, ip qd for 7 days measured every 3 days for 21 days; type: functional; conditions: route intraperitoneal
[10] = Antitumor activity against mouse Sarcoma 180 cells xenografted in mouse assessed as tumor inhibition at 40 mg/kg, ip qd for 7 days measured every 3 days for 21 days; type: functional; conditions: Sarcoma-180, ip, route intraperitoneal
[11] = tested on: Lewis lung carcinoma cell line; assay: Antitumor activity against mouse LLC cells xenografted in mouse assessed as tumor inhibition at 1 mg/kg, ip qd for 7 days measured every 3 days for 21 days; type: functional; conditions: route intraperitoneal
[12] = Antitumor activity against mouse Sarcoma 180 cells xenografted in mouse assessed as tumor inhibition at 1 mg/kg, ip qd for 7 days measured every 3 days for 21 days; type: functional; conditions: Sarcoma-180, ip, route intraperitoneal

| Structure (SMILES) | Activity (Mus musculus) | LD50 at 336 h [5] [mg/kg] | IC50 (KB) [µM] | IC50 (CWR22R) [µM] | IC50 (U-251) [µM] | IC50 [6] [µM] | IC50 (769-P) [µM] | IC50 (SCaBER) [µM] | IC50 (HT-29) [µM] | IC50 (786-0) [µM] | IC50 (A-375) [µM] | IC50 (A549) [µM] | IC50 (OS-RC-2) [µM] | IC50 (MCF7) [µM] | IC50 (HepG2) [µM] | IC50 (Bel-7402) [µM] | IC50 (BGC-823) [µM] | IC50 (HeLa) [µM] | further results |
| --- | --- | --- | --- | --- | --- | --- | --- | --- | --- | --- | --- | --- | --- | --- | --- | --- | --- | --- | --- |
| COc1ccc2c(c1)[nH]c1c(C)nccc12 [HARMINE] | Toxic | – | – | – | – | – | – | – | – | – | – | – | – | – | – | – | – | – | inhibition in vivo at 7.5 mg/kg [1]: 33.7%; inhibition in vivo at 7.5 mg/kg [2]: 30.8% |
| CCn1c2cc(OCc3c(F)c(F)c(F)c(F)c3F)ccc2c2cc[n+](Cc3ccccc3)c(C)c21.[Br-] | Non-toxic | 12.5 | 13.8 | < 1.4 | 6.6 | 17.7 | 13 | 6.8 | 1.6 | 2.9 | 3.8 | 1.8 | 1.8 | – | – | – | – | – | inhibition in vivo at 2.5 mg/kg [3]: 23.7%; inhibition in vivo at 2.5 mg/kg [4]: 36.9% |
| CCC(CC)Oc1ccc2c3ccnc(C)c3n(CCCc3ccccc3)c2c1 | Non-toxic | 100 | – | – | – | – | – | – | – | – | – | – | – | 41.9 | 7.3 | 34.3 | 18.3 | 70.1 | inhibition in vivo at 20 mg/kg [7]: 27.1%; inhibition in vivo at 20 mg/kg [8]: 30.1% |
| CCn1c2cc(OCC(C)C)ccc2c2ccnc(C)c21 | Non-toxic | 200 | 20.3 | – | 44.6 | 14.2 | 27 | 16.4 | 16.9 | 24.3 | – | 30.3 | 32 | 13.2 | 20.8 | 21.9 | 29.8 | 23.3 | inhibition in vivo at 40 mg/kg [9]: 20.8%; inhibition in vivo at 40 mg/kg [10]: 27.8% |
| CCCCCCCCCCOc1ccc2c3cc[n+](Cc4ccccc4)c(C)c3n(CC(C)C)c2c1 | – | – | < 1.5 | < 1.5 | 1.5 | 3.2 | < 1.5 | 7.8 | 1.7 | 1.9 | < 1.5 | < 1.5 | 4 | 1.8 | 2.4 | 5.8 | 2 | 1.6 | – |
| Cc1c2c(cc[n+]1Cc1ccccc1)c1ccc(OCc3ccccc3)cc1n2CC(C)C.[Br-] | Non-toxic | 5 | < 1.5 | < 1.5 | < 1.5 | 6.9 | 2.4 | 4.6 | 3.4 | < 1.5 | 3.3 | 3.5 | 4.6 | – | – | – | – | – | inhibition in vivo at 1 mg/kg [11]: 23.7%; inhibition in vivo at 1 mg/kg [12]: 52.6% |
| CCCCn1c2cc(OCc3ccccc3)ccc2c2cc[n+](Cc3ccccc3)c(C)c21 | – | – | 4 | 2.1 | 5.5 | 4.6 | 20 | 8.5 | 3.7 | < 1.5 | 4 | 4.4 | 3.6 | 15.7 | 2.7 | 3.6 | 21.4 | 2.2 | – |
